Measurements of several laboratories.

CN(C)C(=O)c1cc2cnc(Nc3ccc(-c4ccc5c(=O)cc(N6CCOCC6)oc5c4)cc3)nc2n1C1CCCC1.Cl
half-life (BALB/c mouse; plasma; intravenous; 2 mg/kg): 2.8 h

Cc1ccc2c(c1)C(=O)[C@]1(O)CCN(c3ccc4nc(C)ccc4c3)C1=N2.Cl
half-life (mouse; brain; subcutaneous; 5 mg/kg): 10.5 h

Cc1ncsc1-c1ccc([C@H](CC(=O)N2CCN(c3ccc(C#Cc4ccc(C(=O)N5CCC(n6cc(-c7ccc8c(c7)CCN8C(=O)Cc7cccc(OC(F)(F)F)c7)c7c(N)ncnc76)CC5)cc4)cn3)CC2)NC(=O)[C@@H]2C[C@@H](O)CN2C(=O)[C@@H](NC(=O)C2(F)CC2)C(C)(C)C)cc1
half-life (male C57BL/6 mouse; plasma; intravenous; 1 mg/kg): 7.3 h

Cc1ccc(OCC(=O)N[C@@H](Cc2c[nH]c3ccccc23)C(=O)OC(C)C)cc1
half-life (male Sprague-Dawley mouse; plasma; intravenous; 10 mg/kg): 2.2 h

CC1(CNc2nc(-c3cccs3)nc(Cl)c2-c2c(F)cc(N)cc2F)COC1
half-life (mouse; plasma; intraperitoneal; 2.5 mg/kg): 1.51 h

CCCC[C@@H](NC(=O)[C@@H](Cc1cn(C(=O)OC)c2ccccc12)NC(=O)[C@H](CC(C)(C)C)NC(=O)N1[C@H](C)CCC[C@@H]1C)C(=O)O
half-life (male CD-1 mouse; plasma; intravenous; 3 mg/kg): 0.68 h

NCc1ccc(-c2nn(Cc3ccncc3)c3ccccc23)o1
half-life (male CD-1 mouse; plasma; oral; 10 mg/kg): 1.75 h

Cc1ccc(CCC(=O)Nc2nnc(S(N)(=O)=O)s2)cc1
half-life (male BALB/c mouse; plasma; oral; 20 mg/kg): 4.64 h

Cc1[nH]c(C)c(S(=O)(=O)Nc2ccc(C(F)(F)F)c(Cl)c2)c1C(=O)N1CCC(F)(F)C1
half-life (male CD-1 mouse; brain; intraperitoneal; 40 mg/kg): 3.65 h

O=C1CCC(N2Cc3cc(C4CCN(Cc5ccccc5)CC4)ccc3C2=O)C(=O)N1 (stereo not drawn)
half-life (male CD-1 mouse; plasma; intravenous; 1 mg/kg): 3.28 h

COC1=CC(c2ccc[nH]2)=N/C1=C\c1[nH]c(Cc2ccc(OC(F)(F)F)cc2)cc1Cc1ccc(OC(F)(F)F)cc1
half-life (male CD-1 mouse; plasma; oral; 40 mg/kg; single dose): 9.71 h

Cl.Fc1ccc(Oc2ccc(Nc3ccc4ncc(OCC5CCNCC5)nc4c3)cc2)cc1
half-life (SCID mouse; plasma; intraperitoneal; 50 mg/kg): > 40 h

Cc1cc(-c2ccnc3[nH]cc(F)c23)cc(F)c1[C@@]1(O)[C@H](C)CN(C(=O)CN)C[C@@H]1C
half-life (male CD-1 mouse; plasma; intravenous; 1 mg/kg): 9 h

COc1ccc(C[C@H](NC(=O)[C@H](C)NC(=O)CN2CCOCC2)C(=O)N[C@@H](Cc2ccccc2)C(=O)C2(C)CO2)cc1 (stereo in doubt)
half-life (mouse; plasma; intravenous; 20 mg/kg; single dose): 7.9 h

COc1cc(C2C3=C(COC3=O)N(CCO)c3cc4c(cc32)CCC4)cc(OC)c1OC (stereo not drawn)
half-life (female C57BL/6 mouse; plasma; intraperitoneal; 50 mg/kg): 5.2 h

Cc1cc(-c2ccnc3[nH]cc(F)c23)cc(F)c1[C@@]1(O)[C@H](C)CN(C2CCS(=O)(=O)CC2)C[C@@H]1C
half-life (male CD-1 mouse; plasma; intravenous; 1 mg/kg): 2.6 h

COCC(=O)N1CCc2[nH]c3c(Cl)c(Cl)ccc3c2[C@@H]1C
half-life (C57BL/6 mouse; blood; intravenous; 1 mg/kg): 0.653 h

Cc1ncsc1-c1ccc([C@H](C)NC(=O)[C@@H]2C[C@@H](O)CN2C(=O)[C@@H](NC(=O)CCCCCCCCC(=O)N2CCC(n3cc(-c4ccc5c(c4)CCN5C(=O)Cc4cccc(OC(F)(F)F)c4)c4c(N)ncnc43)CC2)C(C)(C)C)cc1
half-life (male C57BL/6 mouse; plasma; intravenous; 1 mg/kg): 3.1 h

OCc1ccc(-c2nn(Cc3ccccc3)c3ccccc23)o1
half-life (male CD-1 mouse; plasma; intravenous; 5 mg/kg): 1.39 h

CCOC(=O)c1c(NC(=O)CNC(C)C)sc2c1CCCCC2
half-life (male mouse; plasma; intraperitoneal; 5 mg/kg; single dose): 1.47 h

COC1=CC(c2ccc[nH]2)=N/C1=C\c1cc(Cc2ccc(OC(F)(F)F)cc2)c(C)[nH]1.Cl
half-life (male CD-1 mouse; plasma; oral; 40 mg/kg; single dose): 51.9 h

CC(C)C[C@@H]1CCO[C@@H]2[C@H](CN[C@@H]2C(=O)N[C@H]2[C@H]3O[C@H](SCC/C=C\[C@H]2C)[C@H](O)[C@@H](O)[C@H]3O)C1
half-life (mouse; plasma; intravenous; 3 mg/kg; single dose): 4.66 h

Cc1ncsc1-c1ccc([C@H](CC(=O)N2CC3(C2)CN(c2ccc(C#Cc4ccc(C(=O)N5CCC(n6cc(-c7ccc8c(c7)CCN8C(=O)Cc7cccc(OC(F)(F)F)c7)c7c(N)ncnc76)CC5)cc4)cn2)C3)NC(=O)[C@@H]2C[C@@H](O)CN2C(=O)[C@@H](NC(=O)C2(F)CC2)C(C)(C)C)cc1
half-life (male C57BL/6 mouse; plasma; intravenous; 1 mg/kg): 5.9 h

NCc1ccc(-c2nn(Cc3ccccc3)c3ccccc23)o1
half-life (male CD-1 mouse; plasma; intraperitoneal; 30 mg/kg): 2.33 h
